Values after ≈ are worked out from the molar mass of the structure shown. Active and inactive are the calls of the source. The rule behind the calls is not given here.
Legend:
[1] = molecular target: T1, Transient receptor potential cation channel subfamily A member 1 (Homo sapiens, UniProt O75762); assay: Antagonist activity at human TRPA1 assessed as inhibition of AITC-induced calcium uptake by [45Ca2+] fluorimetry assay
Method in brief: (§1)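 Antagonism read by 45Ca2+ fluorimetry in cells expressing rat or human TRPA1. IC50 determined. Where no IC50 was obtained, % inhibition was measured at a single 2 μM point.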

Plasma [2] = assay: Unbound plasma concentration in Harlan Sprague-Dawley rat model of AITC-induced flinching at 100 mg/kg, po after 1 hr; format: ADME, organism-based; set-up: dose 100 mg/kg, route oral; conditions: in vivo
Method in brief: (§2)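 Male Harlan Sprague-Dawley rats dosed orally in 2% HPMC/1% Tween-80, with a 0.1% AITC paw challenge at 1 h. Unbound plasma concentration determined with n=8, 6 and 8 for the 10, 30 and 100 mg/kg doses respectively.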

Rattus norvegicus [3] = species: Rattus norvegicus; conditions: Harlan Sprague-Dawley, 100 mg/kg
[4] = molecular target: T1, Transient receptor potential cation channel subfamily A member 1; assay: Agonist activity at human TRPA1 by [45Ca2+] fluorimetry assay
[5] = Clearance in human liver microsomes; format: ADME; conditions: read-out: CLH
[6] = Clearance in rat liver microsomes; format: ADME; conditions: read-out: CLH
[7] = Solubility in fasted state simulated intestinal fluid at pH 6.8; format: ADME
[8] = Solubility in 0.01 N HCl solution in water; format: physicochemical
Method in brief: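 Solubility measured in 0.01 N hydrogen chloride solution in water.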

[9] = molecular target: T2, Transient receptor potential cation channel subfamily A member 1 (Rattus norvegicus, UniProt Q6RI86); assay: Agonist activity at rat TRPA1 by [45Ca2+] fluorimetry assay
[10] = molecular target: T2, Transient receptor potential cation channel subfamily A member 1; assay: Antagonist activity at rat TRPA1 assessed as inhibition of AITC-induced calcium uptake by [45Ca2+] fluorimetry assay; method in brief: as §1
[11] = Solubility in PBS buffer at pH 7.4; format: physicochemical
Method in brief: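 Solubility measured in phosphate buffered saline, pH 7.4.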

[12] = Half life in Sprague-Dawley rat at 0.5 mg/kg, iv; format: ADME, organism-based; set-up: dose 0.5 mg/kg, route intravenous; conditions: in vivo
Method in brief: (§3)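 Male Sprague-Dawley rats (n = 3) given 0.5 mg/kg iv in DMSO.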

Rattus norvegicus [13] = assay: Effect on open filed activity in Harlan Sprague-Dawley rat model of AITC-induced flinching at 30 to 100 mg/kg, po; format: organism-based; set-up: dose 30-100 mg/kg, route oral; conditions: in vivo
[14] = Ratio of fCmax in fed Sprague-Dawley rat at 100 mg/kg, po to IC50 for antagonist activity at rat TRPA1 by [45Ca2+] fluorimetry assay
Method in brief: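 Male Sprague-Dawley rats (n = 3), fed, were given an oral dose in 2% HPMC, 1% Tween 80 in water, adjusted to pH 2.2 with MSA. The unbound Cmax from this PK study was divided by the rat TRPA1 IC50. That IC50 came from a 45Ca2+ fluorimetry antagonism assay in cells expressing rat TRPA1.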

[15] = Fraction unbound in rat plasma by equilibrium dialysis method; format: ADME, cell-free
Rattus norvegicus [16] = assay: fCmax in fed Sprague-Dawley rat at 100 mg/kg, po; format: ADME, organism-based; set-up: dose 100 mg/kg, route oral; conditions: in vivo
Method in brief: (§4)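 Male Sprague-Dawley rats (n = 3) dosed po at 100 mg/kg in 2% HPMC, 1% Tween 80 in H2O, pH 2.2 with MSA. Animals fed during the PK study.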

[17] = Ratio of unbound plasma concentration in Harlan Sprague-Dawley rat model of AITC-induced flinching at 10 mg/kg, po after 1 hr to IC50 for antagonist activity at rat TRPA1 by [45Ca2+] fluorimetry assay; format: organism-based; set-up: dose 10 mg/kg, route oral; conditions: in vivo
Method in brief: (§5)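 Male Harlan Sprague-Dawley rats were dosed orally in 2% HPMC/1% Tween-80. After 1 h, 0.1% AITC was injected into the left ventral hind paw. Unbound plasma concentration was measured (n=8 at 10 and 100 mg/kg, n=6 at 30 mg/kg) and divided by the rat TRPA1 IC50. That IC50 came from a 45Ca2+ fluorimetry antagonism assay in cells expressing rat TRPA1.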

Rattus norvegicus [18] = species: Rattus norvegicus; conditions: Harlan Sprague-Dawley, 30 to 100 mg/kg
Plasma [19] = assay: Unbound plasma concentration in Harlan Sprague-Dawley rat model of AITC-induced flinching at 30 mg/kg, po after 1 hr; format: ADME, organism-based; set-up: dose 30 mg/kg, route oral; conditions: in vivo; method in brief: as §2
Plasma [20] = assay: Unbound plasma concentration in Harlan Sprague-Dawley rat model of AITC-induced flinching at 10 mg/kg, po after 1 hr; format: ADME, organism-based; set-up: dose 10 mg/kg, route oral; conditions: in vivo; method in brief: as §2
[21] = Clearance in Sprague-Dawley rat at 0.5 mg/kg, iv; format: ADME, organism-based; set-up: dose 0.5 mg/kg, route intravenous; conditions: in vivo; method in brief: as §3
[22] = Volume of distribution at steady state in Sprague-Dawley rat at 0.5 mg/kg, iv; format: ADME, organism-based; set-up: dose 0.5 mg/kg, route intravenous; conditions: in vivo, read-out: Vdss; method in brief: as §3
Rattus norvegicus [23] = assay: Unbound clearance in Sprague-Dawley rat at 0.5 mg/kg, iv; format: ADME, organism-based; set-up: dose 0.5 mg/kg, route intravenous; conditions: in vivo; method in brief: as §3
[24] = Ratio of unbound plasma concentration in Harlan Sprague-Dawley rat model of AITC-induced flinching at 100 mg/kg, po after 1 hr to IC50 for antagonist activity at rat TRPA1 by [45Ca2+] fluorimetry assay; format: organism-based; set-up: dose 100 mg/kg, route oral; conditions: in vivo; method in brief: as §5
[25] = Oral bioavailability in fasted Sprague-Dawley rat at 30 mg/kg; format: ADME, organism-based; conditions: in vivo
Method in brief: (§6)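 Male Sprague-Dawley rats (n = 3) dosed po in 2% HPMC, 1% Tween 80 in H2O, pH 2.2 with MSA. Animals fasted during the PK study.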

[26] = Ratio of unbound plasma concentration in Harlan Sprague-Dawley rat model of AITC-induced flinching at 30 mg/kg, po after 1 hr to IC50 for antagonist activity at rat TRPA1 by [45Ca2+] fluorimetry assay; format: organism-based; set-up: dose 30 mg/kg, route oral; conditions: in vivo; method in brief: as §5
Rattus norvegicus [27] = assay: fCmax in fasted Sprague-Dawley rat at 30 mg/kg, po; format: ADME, organism-based; set-up: dose 30 mg/kg, route oral; conditions: in vivo; method in brief: as §6
[28] = Oral bioavailability in fed Sprague-Dawley rat at 100 mg/kg; format: ADME, organism-based; conditions: in vivo; method in brief: as §4
[29] = molecular target: Transient receptor potential cation channel subfamily A member 1 (Rattus norvegicus) (UniProt Q6RI86); assay: Antagonist activity at rat TRPA1 assessed as inhibition of AITC-induced calcium uptake at 2 uM by [45Ca2+] fluorimetry assay
Method in brief: (§7)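 45Ca2+ uptake fluorimetry in cells expressing rat or human TRPA1, run in parallel for both species. The value is single-point percent inhibition at 2 µM test compound, reported when no IC50 was obtained. Compounds were also run without agonist to check for channel agonism.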

[30] = molecular target: T1, Transient receptor potential cation channel subfamily A member 1; assay: Antagonist activity at human TRPA1 assessed as inhibition of AITC-induced calcium uptake at 2 uM by [45Ca2+] fluorimetry assay; method in brief: as §7
Rattus norvegicus [31] = assay: fCmax in fasted Sprague-Dawley rat at 10 mg/kg, po; format: ADME, organism-based; set-up: dose 10 mg/kg, route oral; conditions: in vivo; method in brief: as §6
[32] = Oral bioavailability in fasted Sprague-Dawley rat at 10 mg/kg; format: ADME, organism-based; conditions: in vivo; method in brief: as §6

T2 sequence (Q6RI86 whole entry): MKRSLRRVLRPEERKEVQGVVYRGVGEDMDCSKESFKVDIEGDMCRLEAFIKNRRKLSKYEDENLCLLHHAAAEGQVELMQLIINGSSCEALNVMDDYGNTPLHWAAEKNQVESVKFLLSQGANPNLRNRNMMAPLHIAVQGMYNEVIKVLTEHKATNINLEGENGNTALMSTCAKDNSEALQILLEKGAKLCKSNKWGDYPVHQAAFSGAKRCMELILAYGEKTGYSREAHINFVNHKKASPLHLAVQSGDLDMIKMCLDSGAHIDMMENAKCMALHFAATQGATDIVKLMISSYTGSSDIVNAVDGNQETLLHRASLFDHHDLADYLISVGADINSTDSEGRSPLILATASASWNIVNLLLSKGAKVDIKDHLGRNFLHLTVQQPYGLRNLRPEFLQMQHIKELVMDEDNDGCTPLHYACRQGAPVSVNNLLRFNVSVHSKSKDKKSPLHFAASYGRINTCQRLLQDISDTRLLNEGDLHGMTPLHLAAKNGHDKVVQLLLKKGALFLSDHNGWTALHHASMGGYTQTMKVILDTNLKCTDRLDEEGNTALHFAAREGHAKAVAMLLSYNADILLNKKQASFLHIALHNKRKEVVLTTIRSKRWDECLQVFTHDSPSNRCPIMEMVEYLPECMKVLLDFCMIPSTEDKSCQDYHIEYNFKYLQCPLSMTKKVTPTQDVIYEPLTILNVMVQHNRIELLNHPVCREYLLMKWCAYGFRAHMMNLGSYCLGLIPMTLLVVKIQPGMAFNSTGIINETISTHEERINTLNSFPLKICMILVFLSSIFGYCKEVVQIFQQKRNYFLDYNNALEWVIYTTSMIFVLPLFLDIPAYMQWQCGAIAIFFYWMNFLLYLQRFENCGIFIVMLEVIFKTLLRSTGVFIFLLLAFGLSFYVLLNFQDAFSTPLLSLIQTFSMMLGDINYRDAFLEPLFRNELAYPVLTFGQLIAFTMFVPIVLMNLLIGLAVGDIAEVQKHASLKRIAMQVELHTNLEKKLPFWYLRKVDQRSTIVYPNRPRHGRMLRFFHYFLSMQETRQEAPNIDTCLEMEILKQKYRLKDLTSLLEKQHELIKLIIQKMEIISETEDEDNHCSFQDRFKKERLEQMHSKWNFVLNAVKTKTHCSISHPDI
T1 sequence (O75762 whole entry): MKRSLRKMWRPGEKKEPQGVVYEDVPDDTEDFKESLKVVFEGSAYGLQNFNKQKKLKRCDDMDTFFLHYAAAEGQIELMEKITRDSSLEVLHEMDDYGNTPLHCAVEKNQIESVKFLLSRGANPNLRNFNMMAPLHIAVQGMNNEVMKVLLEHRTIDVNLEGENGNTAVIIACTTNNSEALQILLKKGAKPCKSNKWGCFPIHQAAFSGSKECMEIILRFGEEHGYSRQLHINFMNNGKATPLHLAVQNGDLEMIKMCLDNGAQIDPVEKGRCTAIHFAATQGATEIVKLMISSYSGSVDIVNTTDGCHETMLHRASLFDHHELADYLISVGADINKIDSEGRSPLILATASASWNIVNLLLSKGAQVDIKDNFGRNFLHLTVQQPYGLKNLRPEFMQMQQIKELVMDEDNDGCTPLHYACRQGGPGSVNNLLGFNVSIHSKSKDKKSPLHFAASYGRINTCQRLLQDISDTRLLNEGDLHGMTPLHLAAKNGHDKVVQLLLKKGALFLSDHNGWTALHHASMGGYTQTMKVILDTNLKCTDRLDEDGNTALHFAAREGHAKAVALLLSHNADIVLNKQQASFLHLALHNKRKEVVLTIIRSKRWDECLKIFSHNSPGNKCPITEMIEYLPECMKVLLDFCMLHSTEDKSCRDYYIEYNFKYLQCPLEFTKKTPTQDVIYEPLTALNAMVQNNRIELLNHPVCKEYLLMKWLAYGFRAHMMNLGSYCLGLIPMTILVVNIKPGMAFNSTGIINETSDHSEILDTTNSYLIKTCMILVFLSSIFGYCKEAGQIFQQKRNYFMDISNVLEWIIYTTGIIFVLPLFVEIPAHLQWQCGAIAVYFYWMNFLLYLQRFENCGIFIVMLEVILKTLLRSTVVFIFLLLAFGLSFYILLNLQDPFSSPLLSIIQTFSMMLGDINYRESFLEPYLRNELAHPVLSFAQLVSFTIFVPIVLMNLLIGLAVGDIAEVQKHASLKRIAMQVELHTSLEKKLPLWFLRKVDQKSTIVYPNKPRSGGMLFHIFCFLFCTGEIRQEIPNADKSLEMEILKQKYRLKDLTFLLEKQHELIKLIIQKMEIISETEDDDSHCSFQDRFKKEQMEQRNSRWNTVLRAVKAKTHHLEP
Transient receptor potential cation channel subfamily A member 1 (Rattus norvegicus), sequence (Q6RI86 whole entry): as the sequence (Q6RI86 whole entry) above

Compound	IC50 [1]	EC50 [4]	microsomal CLint [5]	microsomal CLint [6]	solubility [7]	solubility [8]	EC50 [9]	IC50 [10]	solubility [11]	also measured
COCCCOc1cccc([C@@H]2NC(=S)Nc3c2oc2ncccc32)c1	> 40000 nM									Cp(f) (Plasma [2]): 370 nM; inhibition (Rattus norvegicus [3]): inactive
COCCCOc1cccc(C2NC(=S)NC3=C2C(=O)c2ccccc23)n1 (centres undefined)	970 nM	> 40000 nM	160 µL/min/mg	230 µL/min/mg	35 µg/mL (≈ 91.8 µM)	17 µg/mL (≈ 44.6 µM)	> 40000 nM	1000 nM	36 µg/mL (≈ 94.4 µM)	
COCCCOc1cncc(C2NC(=S)NC3=C2C(=O)c2ccccc23)c1 (centres undefined)	1200 nM	> 40000 nM	90 µL/min/mg	200 µL/min/mg	14 µg/mL (≈ 36.7 µM)	120 µg/mL (≈ 315 µM)	> 40000 nM	530 nM	2.8 µg/mL (≈ 7.34 µM)	
O=C1C2=C(NC(=S)NC2c2cccc(OCc3ccccn3)c2)c2ccccc21 (centres undefined)	300 nM	> 40000 nM	180 µL/min/mg	310 µL/min/mg	200 µg/mL (≈ 501 µM)	1 µg/mL (≈ 2.5 µM)	> 40000 nM	230 nM	10 µg/mL (≈ 25 µM)	
COCCCOc1cccc([C@H]2NC(=S)Nc3c2oc2ncccc32)c1	170 nM	> 40000 nM	30 µL/min/mg	90 µL/min/mg	46 µg/mL (≈ 125 µM)	28 µg/mL (≈ 75.8 µM)	> 40000 nM	45 nM	21 µg/mL (≈ 56.8 µM)	half-life [12]: 1.2 h; Activity (Rattus norvegicus [13]): Non-toxic; Ratio [14]: 14; fraction unbound [15]: 0.085; fCmax (Rattus norvegicus [16]): 0.612 µM; Ratio [17]: 1; inhibition (Rattus norvegicus [18]): Active; Cp(f) (Plasma [19]): 220 nM; Cp(f) (Plasma [2]): 740 nM; Cp(f) (Plasma [20]): 48 nM; clearance [21]: 50 mL/min/kg; Vd [22]: 4 L/kg; CL free (Rattus norvegicus [23]): 600 mL/min/kg; Ratio [24]: 16; bioavailability [25]: 13%; Ratio [26]: 5; fCmax (Rattus norvegicus [27]): 0.082 µM; bioavailability [28]: 79%
S=C1Nc2c(oc3ncccc23)C(c2cccc(OCc3cccnc3)c2)N1 (centres undefined)	940 nM	> 40000 nM	100 µL/min/mg	40 µL/min/mg	21 µg/mL (≈ 54.1 µM)	200 µg/mL (≈ 515 µM)	> 40000 nM	1300 nM	15 µg/mL (≈ 38.6 µM)	
O=C1C2=C(NC(=S)NC2c2cccc(OCc3cccnc3)c2)c2ccccc21 (centres undefined)	710 nM	> 40000 nM	150 µL/min/mg	250 µL/min/mg	15 µg/mL (≈ 37.5 µM)	140 µg/mL (≈ 350 µM)	> 40000 nM	360 nM	1 µg/mL (≈ 2.5 µM)	
COCCCOc1cc(C2NC(=S)NC3=C2C(=O)c2ccccc23)ccn1 (centres undefined)	> 40000 nM	> 40000 nM	82 µL/min/mg	350 µL/min/mg		22 µg/mL (≈ 57.7 µM)	> 40000 nM	> 40000 nM		
COCCCOc1cccc(C2NC(=S)NC3=C2C(=O)c2ccccc23)c1 (racemic)	30 nM	> 40000 nM			23 µg/mL (≈ 60.5 µM)	1 µg/mL (≈ 2.63 µM)	> 40000 nM	28 nM	10 µg/mL (≈ 26.3 µM)	

More lines, main results first:

IC50 [1]	EC50 [4]	microsomal CLint [5]	microsomal CLint [6]	solubility [7]	solubility [8]	EC50 [9]	IC50 [10]	solubility [11]	Compound	also measured
200 nM	> 40000 nM	70 µL/min/mg	140 µL/min/mg	66 µg/mL (≈ 171 µM)	14 µg/mL (≈ 36.2 µM)	> 40000 nM	140 nM	17 µg/mL (≈ 44 µM)	COCCCOc1cccc(C2NC(=S)Nc3c2oc2c(F)cccc32)c1 (centres undefined)	
590 nM	> 40000 nM	90 µL/min/mg	350 µL/min/mg	23 µg/mL (≈ 62.4 µM)	1 µg/mL (≈ 2.71 µM)	> 40000 nM	230 nM	1 µg/mL (≈ 2.71 µM)	COCCCOc1cccc([C@H]2NC(=S)Nc3c2oc2ccccc32)c1	
> 2000 nM	> 40000 nM	43 µL/min/mg	220 µL/min/mg	39 µg/mL (≈ 102 µM)	500 µg/mL (≈ 1310 µM)	> 40000 nM	> 2000 nM	62 µg/mL (≈ 163 µM)	COCCCOc1ccnc(C2NC(=S)NC3=C2C(=O)c2ccccc23)c1 (centres undefined)	inhibition [29]: 0%; inhibition [30]: 1%
26 nM	> 40000 nM	150 µL/min/mg	230 µL/min/mg	12 µg/mL (≈ 31.5 µM)	5 µg/mL (≈ 13.1 µM)	> 40000 nM	19 nM	4 µg/mL (≈ 10.5 µM)	COCCCOc1cccc([C@H]2NC(=S)NC3=C2C(=O)c2ccccc23)c1	half-life [12]: 2.1 h; fraction unbound [15]: 0.01; fCmax (Rattus norvegicus [31]): 0.005 µM; bioavailability [32]: 10%; clearance [21]: 48.3 mL/min/kg; Vd [22]: 4.7 L/kg; CL free (Rattus norvegicus [23]): 4830 mL/min/kg

— ChEMBL document CHEMBL3352604, “Development of novel azabenzofuran TRPA1 antagonists as in vivo tools” (Bioorg Med Chem Lett, 2014)
